Converted amounts (≈) assume the structure as drawn.
Legend:
Assay type in all cases: functional
Escherichia coli [1] = test: Antibacterial activity against Escherichia coli ATCC 25922 after 18 to 24 hrs by two-fold serial dilution method
Summary of the method: (§1)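 Twofold serial dilution in agar media against Gram-positive and Gram-negative strains. Plates incubated at 35 °C for 18–24 h. MIC read as the lowest compound concentration giving complete inhibition of bacterial growth.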

Escherichia coli [2] = test: Antibacterial activity against extended-spectrum beta-lactamase producing Escherichia coli 14-1 after 18 to 24 hrs by two-fold serial dilution method; summary of the method: as §1
Escherichia coli [3] = test: Antibacterial activity against extended-spectrum beta-lactamase producing Escherichia coli 14-2 after 18 to 24 hrs by two-fold serial dilution method; summary of the method: as §1
Escherichia coli [4] = test: Antibacterial activity against Escherichia coli 14-1 after 18 to 24 hrs by two-fold serial dilution method; summary of the method: as §1
Escherichia coli [5] = test: Antibacterial activity against Escherichia coli 14-2 after 18 to 24 hrs by two-fold serial dilution method; summary of the method: as §1
Klebsiella pneumoniae [6] = test: Antibacterial activity against extended-spectrum beta-lactamase producing Klebsiella pneumoniae 14-17 after 18 to 24 hrs by two-fold serial dilution method; summary of the method: as §1
Klebsiella pneumoniae [7] = test: Antibacterial activity against extended-spectrum beta-lactamase producing Klebsiella pneumoniae 14-18 after 18 to 24 hrs by two-fold serial dilution method; summary of the method: as §1
Klebsiella pneumoniae [8] = test: Antibacterial activity against extended-spectrum beta-lactamase producing Klebsiella pneumoniae 14-19 after 18 to 24 hrs by two-fold serial dilution method; summary of the method: as §1
Klebsiella pneumoniae [9] = test: Antibacterial activity against Klebsiella pneumoniae 14-1 after 18 to 24 hrs by two-fold serial dilution method; summary of the method: as §1
Klebsiella pneumoniae [10] = test: Antibacterial activity against Klebsiella pneumoniae 14-2 after 18 to 24 hrs by two-fold serial dilution method; summary of the method: as §1
Klebsiella pneumoniae [11] = test: Antibacterial activity against Klebsiella pneumoniae 14-3 after 18 to 24 hrs by two-fold serial dilution method; summary of the method: as §1
Klebsiella pneumoniae [12] = test: Antibacterial activity against Klebsiella pneumoniae 14-4 after 18 to 24 hrs by two-fold serial dilution method; summary of the method: as §1
Pseudomonas aeruginosa [13] = test: Antibacterial activity against Pseudomonas aeruginosa ATCC 27853 after 18 to 24 hrs by two-fold serial dilution method; summary of the method: as §1
Pseudomonas aeruginosa [14] = test: Antibacterial activity against Pseudomonas aeruginosa 14-9 after 18 to 24 hrs by two-fold serial dilution method; summary of the method: as §1
Pseudomonas aeruginosa [15] = test: Antibacterial activity against Pseudomonas aeruginosa 14-14 after 18 to 24 hrs by two-fold serial dilution method; summary of the method: as §1
Pseudomonas aeruginosa [16] = test: Antibacterial activity against Pseudomonas aeruginosa 14-15 after 18 to 24 hrs by two-fold serial dilution method; summary of the method: as §1
Pseudomonas aeruginosa [17] = test: Antibacterial activity against Pseudomonas aeruginosa 14-16 after 18 to 24 hrs by two-fold serial dilution method; summary of the method: as §1
Staphylococcus aureus [18] = test: Antibacterial activity against Staphylococcus aureus CMCC 26003 after 18 to 24 hrs by two-fold serial dilution method; summary of the method: as §1
Staphylococcus aureus [19] = test: Antibacterial activity against methicillin-sensitive Staphylococcus aureus 14-1 after 18 to 24 hrs by two-fold serial dilution method; summary of the method: as §1
Staphylococcus aureus [20] = test: Antibacterial activity against methicillin-sensitive Staphylococcus aureus 14-3 after 18 to 24 hrs by two-fold serial dilution method; summary of the method: as §1
Staphylococcus aureus [21] = test: Antibacterial activity against methicillin-sensitive Staphylococcus aureus 14-4 after 18 to 24 hrs by two-fold serial dilution method; summary of the method: as §1
Staphylococcus aureus [22] = test: Antibacterial activity against methicillin-resistant Staphylococcus aureus 14-4 after 18 to 24 hrs by two-fold serial dilution method
Summary of the method: (§2)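 Agar media, standard twofold serial dilution. MIC is the lowest concentration giving complete inhibition of bacterial growth after incubation at 35 °C for 18–24 h. Ciprofloxacin and levofloxacin were run as comparators.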

Staphylococcus aureus [23] = test: Antibacterial activity against methicillin-resistant Staphylococcus aureus 14-5 after 18 to 24 hrs by two-fold serial dilution method; summary of the method: as §2
[24] = system: Staphylococcus epidermidis; test: Antibacterial activity against methicillin-sensitive Staphylococcus epidermidis 14-2 after 18 to 24 hrs by two-fold serial dilution method; summary of the method: as §1
[25] = system: Staphylococcus epidermidis; test: Antibacterial activity against methicillin-resistant Staphylococcus epidermidis 14-21 after 18 to 24 hrs by two-fold serial dilution method; summary of the method: as §2
[26] = system: Staphylococcus epidermidis; test: Antibacterial activity against methicillin-resistant Staphylococcus epidermidis 14-22 after 18 to 24 hrs by two-fold serial dilution method; summary of the method: as §2
[27] = system: Staphylococcus epidermidis; test: Antibacterial activity against methicillin-resistant Staphylococcus epidermidis 14-37 after 18 to 24 hrs by two-fold serial dilution method; summary of the method: as §2
[28] = system: Staphylococcus epidermidis; test: Antibacterial activity against methicillin-resistant Staphylococcus epidermidis 14-39 after 18 to 24 hrs by two-fold serial dilution method; summary of the method: as §2
Streptococcus pneumoniae = test: Antibacterial activity against methicillin-resistant Streptococcus pneumoniae ATCC 19615 after 18 to 24 hrs by two-fold serial dilution method; summary of the method: as §2
Enterococcus faecium [29] = test: Antibacterial activity against Enterococcus faecium 14-2 after 18 to 24 hrs by two-fold serial dilution method; summary of the method: as §1
Enterococcus faecium [30] = test: Antibacterial activity against Enterococcus faecium 14-5 after 18 to 24 hrs by two-fold serial dilution method; summary of the method: as §1
Enterococcus faecium [31] = test: Antibacterial activity against Enterococcus faecium 14-6 after 18 to 24 hrs by two-fold serial dilution method; summary of the method: as §1
Enterococcus faecalis [32] = test: Antibacterial activity against Enterococcus faecalis 14-1 after 18 to 24 hrs by two-fold serial dilution method; summary of the method: as §1
Enterococcus faecalis [33] = test: Antibacterial activity against Enterococcus faecalis 14-2 after 18 to 24 hrs by two-fold serial dilution method; summary of the method: as §1

SMILES | MIC (Escherichia coli [1]) | MIC (Escherichia coli [2]) | MIC (Escherichia coli [3]) | MIC (Escherichia coli [4]) | MIC (Escherichia coli [5]) | MIC (Klebsiella pneumoniae [6]) | MIC (Klebsiella pneumoniae [7]) | MIC (Klebsiella pneumoniae [8]) | MIC (Klebsiella pneumoniae [9]) | MIC (Klebsiella pneumoniae [10]) | MIC (Klebsiella pneumoniae [11]) | MIC (Klebsiella pneumoniae [12]) | MIC (Pseudomonas aeruginosa [13]) | MIC (Pseudomonas aeruginosa [14]) | MIC (Pseudomonas aeruginosa [15]) | MIC (Pseudomonas aeruginosa [16]) | MIC (Pseudomonas aeruginosa [17]) | MIC (Staphylococcus aureus [18]) | MIC (Staphylococcus aureus [19]) | MIC (Staphylococcus aureus [20]) | also measured
C[C@H]1COc2c(N3C/C(=N/OCc4ccccc4)C(CNC4CC4)C3)c(F)cc3c(=O)c(C(=O)O)cn1c23 (stereo partly drawn) | 1 µg/mL (≈ 1.92 µM) | 2 µg/mL (≈ 3.84 µM) | > 64 µg/mL | > 64 µg/mL | > 64 µg/mL | 32 µg/mL (≈ 61.5 µM) | 32 µg/mL (≈ 61.5 µM) | 64 µg/mL (≈ 123 µM) | 32 µg/mL (≈ 61.5 µM) | 64 µg/mL (≈ 123 µM) | 64 µg/mL (≈ 123 µM) | 64 µg/mL (≈ 123 µM) | 32 µg/mL (≈ 61.5 µM) | 16 µg/mL (≈ 30.7 µM) | 64 µg/mL (≈ 123 µM) | 64 µg/mL (≈ 123 µM) | 32 µg/mL (≈ 61.5 µM) | < 0.008 µg/mL | 2 µg/mL (≈ 3.84 µM) | 0.125 µg/mL (≈ 0.24 µM) | MIC (Staphylococcus aureus [21]): 0.06 µg/mL (≈ 0.115 µM); MIC (Staphylococcus aureus [22]): 4 µg/mL (≈ 7.68 µM); MIC (Staphylococcus aureus [23]): 4 µg/mL (≈ 7.68 µM); MIC [24]: 8 µg/mL (≈ 15.4 µM); MIC [25]: 8 µg/mL (≈ 15.4 µM); MIC [26]: 4 µg/mL (≈ 7.68 µM); MIC [27]: 2 µg/mL (≈ 3.84 µM); MIC [28]: 4 µg/mL (≈ 7.68 µM); MIC (Streptococcus pneumoniae): 0.125 µg/mL (≈ 0.24 µM); MIC (Enterococcus faecium [29]): 4 µg/mL (≈ 7.68 µM); MIC (Enterococcus faecium [30]): 8 µg/mL (≈ 15.4 µM); MIC (Enterococcus faecium [31]): 16 µg/mL (≈ 30.7 µM); MIC (Enterococcus faecalis [32]): 16 µg/mL (≈ 30.7 µM); MIC (Enterococcus faecalis [33]): 0.5 µg/mL (≈ 0.961 µM)
CCO/N=C1/CN(c2c(F)cc3c(=O)c(C(=O)O)cn([C@@H]4C[C@@H]4F)c3c2OC)CC1CNC1CC1 (stereo partly drawn) | 2 µg/mL (≈ 4.08 µM) | 4 µg/mL (≈ 8.15 µM) | > 32 µg/mL | > 32 µg/mL | > 32 µg/mL | 32 µg/mL (≈ 65.2 µM) | 32 µg/mL (≈ 65.2 µM) | > 32 µg/mL | > 32 µg/mL | > 32 µg/mL | > 32 µg/mL | > 32 µg/mL | 16 µg/mL (≈ 32.6 µM) | 32 µg/mL (≈ 65.2 µM) | 32 µg/mL (≈ 65.2 µM) | 32 µg/mL (≈ 65.2 µM) | 32 µg/mL (≈ 65.2 µM) | 0.06 µg/mL (≈ 0.122 µM) | 8 µg/mL (≈ 16.3 µM) | 0.03 µg/mL (≈ 0.0612 µM) | MIC (Staphylococcus aureus [21]): 0.06 µg/mL (≈ 0.122 µM); MIC (Staphylococcus aureus [22]): 8 µg/mL (≈ 16.3 µM); MIC (Staphylococcus aureus [23]): 16 µg/mL (≈ 32.6 µM); MIC [24]: 16 µg/mL (≈ 32.6 µM); MIC [25]: 8 µg/mL (≈ 16.3 µM); MIC [26]: 8 µg/mL (≈ 16.3 µM); MIC [27]: 8 µg/mL (≈ 16.3 µM); MIC [28]: 4 µg/mL (≈ 8.15 µM); MIC (Streptococcus pneumoniae): 0.25 µg/mL (≈ 0.51 µM); MIC (Enterococcus faecium [29]): 8 µg/mL (≈ 16.3 µM); MIC (Enterococcus faecium [30]): 4 µg/mL (≈ 8.15 µM); MIC (Enterococcus faecium [31]): 16 µg/mL (≈ 32.6 µM); MIC (Enterococcus faecalis [32]): 32 µg/mL (≈ 65.2 µM); MIC (Enterococcus faecalis [33]): 2 µg/mL (≈ 4.08 µM)
